According to ChEMBL document CHEMBL5058577, “EUbOPEN Chemogenomics Library 2 (Multiplex)” (2022):

Test system: Fibroblast
Assay: Multiplex assay against human fibroblast
Type: toxicity, cell-based
How it was run: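 Hoechst33342, BioTracker Green Microtubule Cytoskeleton Dye, MitoTracker Red and Annexin V Alexa Fluor 680 were added to live cells at seeding, and imaging on a CQ1 microscope at 37°C and 5% CO2 followed compound addition. Gating by CellPathfinder machine learning separated cells into Hoechst high-intensity objects or normal cells, then normal cells into healthy, pyknosed or fragmented nuclei, then pyknosed cells into mitotic or apoptotic. Per cents of healthy-nucleus cells are reported for the tubulin, mitochondrial-mass and membrane-permeability phenotypes.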

[1] = 12 h, 1 µM, compound concentration 1 uM, replicate 1
[2] = 12 h, 1 µM, compound concentration 1 uM, replicate 2
[3] = 12 h, 10 µM, compound concentration 10 uM, replicate 1
[4] = 12 h, 10 µM, compound concentration 10 uM, replicate 2
[5] = 24 h, 1 µM, compound concentration 1 uM, replicate 1
[6] = 24 h, 1 µM, compound concentration 1 uM, replicate 2
[7] = 24 h, 10 µM, compound concentration 10 uM, replicate 1
[8] = 24 h, 10 µM, compound concentration 10 uM, replicate 2
[9] = 48 h, 1 µM, compound concentration 1 uM, replicate 1
[10] = 48 h, 1 µM, compound concentration 1 uM, replicate 2
[11] = 48 h, 10 µM, compound concentration 10 uM, replicate 1
[12] = 48 h, 10 µM, compound concentration 10 uM, replicate 2

Compound: CCn1c(-c2nc3cc(C(=O)N4CCCC(N)C4)ccc3n2C)cc2ccccc21.Cl (stereo unspecified)
- Population Apoptotic (%) [1]: 63%
- Population Fragmented Nuclei (%) [1]: 17%
- Population Healthy Nuclei (%) [1]: 67%
- Population Hoechst High Intensity Objects (%) [1]: 3%
- Population Membrane Permeable-Phenotype (%) [1]: 0%
- Population Mitochondria Different-Phenotype (%) [1]: 4%
- Population Mitotic Cells (%) [1]: 36%
- Population Normal (%) [1]: 96%
- Population Pyknosed Nuclei (%) [1]: 15%
- Population Tubulin-Different-Phenotype (%) [1]: 27%
- Total Cell Count [1]: 128
- Population Apoptotic (%) [2]: 32%
- Population Fragmented Nuclei (%) [2]: 21%
- Population Healthy Nuclei (%) [2]: 54%
- Population Hoechst High Intensity Objects (%) [2]: 5%
- Population Membrane Permeable-Phenotype (%) [2]: 2%
- Population Mitochondria Different-Phenotype (%) [2]: 17%
- Population Mitotic Cells (%) [2]: 67%
- Population Normal (%) [2]: 94%
- Population Pyknosed Nuclei (%) [2]: 23%
- Population Tubulin-Different-Phenotype (%) [2]: 41%
- Total Cell Count [2]: 167
- Population Apoptotic (%) [3]: 41%
- Population Fragmented Nuclei (%) [3]: 22%
- Population Healthy Nuclei (%) [3]: 63%
- Population Hoechst High Intensity Objects (%) [3]: 1%
- Population Membrane Permeable-Phenotype (%) [3]: 0%
- Population Mitochondria Different-Phenotype (%) [3]: 18%
- Population Mitotic Cells (%) [3]: 58%
- Population Normal (%) [3]: 98%
- Population Pyknosed Nuclei (%) [3]: 14%
- Population Tubulin-Different-Phenotype (%) [3]: 69%
- Total Cell Count [3]: 221
- Population Apoptotic (%) [4]: 38%
- Population Fragmented Nuclei (%) [4]: 32%
- Population Healthy Nuclei (%) [4]: 37%
- Population Hoechst High Intensity Objects (%) [4]: 3%
- Population Mitochondria Different-Phenotype (%) [4]: 19%
- Population Mitotic Cells (%) [4]: 61%
- Population Normal (%) [4]: 96%
- Population Pyknosed Nuclei (%) [4]: 29%
- Population Tubulin-Different-Phenotype (%) [4]: 80%
- Total Cell Count [4]: 186
- Population Apoptotic (%) [5]: 50%
- Population Fragmented Nuclei (%) [5]: 22%
- Population Healthy Nuclei (%) [5]: 68%
- Population Hoechst High Intensity Objects (%) [5]: 0%
- Population Membrane Permeable-Phenotype (%) [5]: 0%
- Population Mitochondria Different-Phenotype (%) [5]: 5%
- Population Mitotic Cells (%) [5]: 50%
- Population Normal (%) [5]: 99%
- Population Pyknosed Nuclei (%) [5]: 9%
- Population Tubulin-Different-Phenotype (%) [5]: 30%
- Total Cell Count [5]: 127
- Population Apoptotic (%) [6]: 55%
- Population Fragmented Nuclei (%) [6]: 27%
- Population Healthy Nuclei (%) [6]: 54%
- Population Hoechst High Intensity Objects (%) [6]: 9%
- Population Membrane Permeable-Phenotype (%) [6]: 3%
- Population Mitochondria Different-Phenotype (%) [6]: 20%
- Population Mitotic Cells (%) [6]: 44%
- Population Normal (%) [6]: 90%
- Population Pyknosed Nuclei (%) [6]: 17%
- Population Tubulin-Different-Phenotype (%) [6]: 41%
- Total Cell Count [6]: 184
- Population Apoptotic (%) [7]: 70%
- Population Fragmented Nuclei (%) [7]: 22%
- Population Healthy Nuclei (%) [7]: 66%
- Population Hoechst High Intensity Objects (%) [7]: 3%
- Population Membrane Permeable-Phenotype (%) [7]: 0%
- Population Mitochondria Different-Phenotype (%) [7]: 22%
- Population Mitotic Cells (%) [7]: 29%
- Population Normal (%) [7]: 96%
- Population Pyknosed Nuclei (%) [7]: 10%
- Population Tubulin-Different-Phenotype (%) [7]: 76%
- Total Cell Count [7]: 231
- Population Apoptotic (%) [8]: 59%
- Population Fragmented Nuclei (%) [8]: 30%
- Population Healthy Nuclei (%) [8]: 46%
- Population Hoechst High Intensity Objects (%) [8]: 4%
- Population Membrane Permeable-Phenotype (%) [8]: 2%
- Population Mitochondria Different-Phenotype (%) [8]: 32%
- Population Mitotic Cells (%) [8]: 40%
- Population Normal (%) [8]: 95%
- Population Pyknosed Nuclei (%) [8]: 23%
- Population Tubulin-Different-Phenotype (%) [8]: 82%
- Total Cell Count [8]: 189
- Population Apoptotic (%) [9]: 66%
- Population Fragmented Nuclei (%) [9]: 23%
- Population Healthy Nuclei (%) [9]: 67%
- Population Hoechst High Intensity Objects (%) [9]: 2%
- Population Membrane Permeable-Phenotype (%) [9]: 1%
- Population Mitochondria Different-Phenotype (%) [9]: 3%
- Population Mitotic Cells (%) [9]: 33%
- Population Normal (%) [9]: 97%
- Population Pyknosed Nuclei (%) [9]: 8%
- Population Tubulin-Different-Phenotype (%) [9]: 29%
- Total Cell Count [9]: 137
- Population Apoptotic (%) [10]: 51%
- Population Fragmented Nuclei (%) [10]: 32%
- Population Healthy Nuclei (%) [10]: 51%
- Population Hoechst High Intensity Objects (%) [10]: 5%
- Population Membrane Permeable-Phenotype (%) [10]: 2%
- Population Mitochondria Different-Phenotype (%) [10]: 23%
- Population Mitotic Cells (%) [10]: 48%
- Population Normal (%) [10]: 94%
- Population Pyknosed Nuclei (%) [10]: 15%
- Population Tubulin-Different-Phenotype (%) [10]: 49%
- Total Cell Count [10]: 193
- Population Apoptotic (%) [11]: 83%
- Population Fragmented Nuclei (%) [11]: 19%
- Population Healthy Nuclei (%) [11]: 72%
- Population Hoechst High Intensity Objects (%) [11]: 3%
- Population Membrane Permeable-Phenotype (%) [11]: 0%
- Population Mitochondria Different-Phenotype (%) [11]: 22%
- Population Mitotic Cells (%) [11]: 16%
- Population Normal (%) [11]: 96%
- Population Pyknosed Nuclei (%) [11]: 8%
- Population Tubulin-Different-Phenotype (%) [11]: 85%
- Total Cell Count [11]: 232
- Population Apoptotic (%) [12]: 60%
- Population Fragmented Nuclei (%) [12]: 33%
- Population Healthy Nuclei (%) [12]: 57%
- Population Mitochondria Different-Phenotype (%) [12]: 16%
- Population Mitotic Cells (%) [12]: 40%
- Total Cell Count [12]: 231
